Test results: ChEMBL document CHEMBL3112463, “Synthesis and biological activity of polyalthenol and pentacyclindole analogues” (2014)

Columns and labels:
Type in all cases: functional
[1] = Antiproliferative activity against human HBL100 cells assessed as growth inhibition after 48 hrs by SRB assay; conditions: HBL-100, 48 h
Outline: (§1)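 Cells maintained at 37 °C, 5% CO₂ in medium with foetal calf serum and 2 mM L-glutamine. Trypsinized into antibiotic medium, >97% viable by trypan blue, plated at 10,000 cells/well. Triplicate dilutions from DMSO stocks (0.25% v/v DMSO control) added on day 1 for 48 h. TCA fixation (50%, 4 °C, 60 min), SRB stain, OD 492 nm corrected for medium-only blank.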

HeLa = test: Antiproliferative activity against human HeLa cells assessed as growth inhibition after 48 hrs by SRB assay; outline: as §1
SW1573 = test: Antiproliferative activity against human SW1573 cells assessed as growth inhibition after 48 hrs by SRB assay; conditions: SW1573, 48 h; outline: as §1
T47D = test: Antiproliferative activity against human T47D cells assessed as growth inhibition after 48 hrs by SRB assay
Outline: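 T-47D cells grown at 37 °C, 5% CO₂ in serum- and 2 mM L-glutamine-containing medium. Trypsinized, viability >97% by trypan blue, seeded at 15,000 cells/well. Compounds added day 1 in triplicate dilutions (DMSO vehicle 0.25% v/v as control) for 48 h. Cold 50% TCA fixation 60 min at 4 °C, SRB read at 492 nm with blank correction.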

A549 = test: Antiproliferative activity against human A549 cells assessed as growth inhibition after 48 hrs by SRB assay; conditions: A549, 48 h
Outline: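 Cells kept in medium with foetal calf serum and 2 mM L-glutamine at 37 °C, 5% CO₂. Trypsinized, resuspended in penicillin/streptomycin medium, >97% trypan blue viability, seeded at 10,000 cells/well. Compounds from DMSO stocks (0.25% v/v DMSO control), triplicate dilutions, added day 1 for 48 h. Fixed with cold 50% TCA for 60 min at 4 °C, then SRB staining, OD 492 nm, background corrected.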

WiDr = test: Antiproliferative activity against human WiDr cells assessed as growth inhibition after 48 hrs by SRB assay
Outline: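 WiDr cells seeded at 20,000 cells/well after trypsinization into antibiotic-containing medium (trypan blue viability >97%). Culture at 37 °C, 5% CO₂ with foetal calf serum and 2 mM L-glutamine. Exposure to triplicate compound dilutions from DMSO stocks (0.25% v/v DMSO control) started day 1, lasting 48 h. Fixed with ice-cold 50% TCA, 60 min at 4 °C, then SRB, OD 492 nm background-subtracted.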

GI50 (HeLa) [µM] | GI50 (SW1573) [µM] | GI50 (T47D) [µM] | GI50 (A549) [µM] | Compound | GI50 [1] [µM] | GI50 (WiDr) [µM]
4.9 | 7.8 | 18 | 11 | COC(=O)[C@@]1(C)CCC=C2[C@@H]1CC[C@@H](C)[C@]2(C)Cc1c[nH]c2c(C)cccc12 | 8 | 26
14 | 14 | 24 | 22 | COC(=O)[C@@]1(C)CCC=C2[C@@H]1CC[C@@H](C)[C@]2(C)Cc1c[nH]c2c(Cl)cccc12 | 19 | 31
11 | 14 | 17 | 15 | COC(=O)[C@@]1(C)CCC=C2[C@@H]1CC[C@@H](C)[C@]2(C)Cc1c(C)[nH]c2ccccc12 | 14 | 19
20 | 27 | 27 | 25 | COC(=O)[C@@]1(C)CC[C@@H]2C3=C1CC[C@@H](C)[C@]3(C)C[C@@H]1c3cc(F)ccc3N[C@H]21 | 18 | 32
14 | 15 | 19 | 14 | COC(=O)[C@@]1(C)CCC=C2[C@@H]1CC[C@@H](C)[C@]2(C)Cc1c(C)[nH]c2c(C)cccc12 | 16 | 21
10 | 12 | 16 | 15 | COC(=O)[C@@]1(C)CCC=C2[C@@H]1CC[C@@H](C)[C@]2(C)Cc1c[nH]c2ccc(Br)cc12 | 16 | 20
11 | 15 | 16 | 16 | COC(=O)[C@@]1(C)CC[C@@H]2C3=C1CC[C@@H](C)[C@]3(C)Cc1c2[nH]c2ccc(C)cc12 | 11 | 19
11 | 11 | 17 | 16 | COC(=O)[C@@]1(C)CCC=C2[C@@H]1CC[C@@H](C)[C@]2(C)Cc1c[nH]c2ccc(Cl)cc12 | 17 | 20
23 | 38 | 28 | 35 | COC(=O)[C@@]1(C)CC[C@@H]2C3=C1CC[C@@H](C)[C@]3(C)C[C@@H]1c3cc(Cl)ccc3N[C@H]21 | 28 | 48
12 | 14 | 17 | 17 | COC(=O)[C@@]1(C)CCC=C2[C@@H]1CC[C@@H](C)[C@]2(C)Cc1c(C)[nH]c2ccc(Cl)cc12 | 15 | 18
19 | 30 | 35 | 39 | COC(=O)[C@@]1(C)CC[C@@H]2C3=C1CC[C@@H](C)[C@]3(C)C[C@@H]1c3ccccc3N[C@H]21 | 78 | 50
25 | 45 | 31 | 40 | COC(=O)[C@@]1(C)CC[C@@H]2C3=C1CC[C@@H](C)[C@]3(C)C[C@@H]1c3cc(Br)ccc3N[C@H]21 | 34 | 55
20 | 25 | 19 | 22 | COC(=O)[C@@]1(C)CC[C@@H]2C3=C1CC[C@@H](C)[C@]3(C)C[C@@H]1c3cc(OC)ccc3N[C@H]21 | 15 | 25
1.2 | 1.3 | 3.7 | 2.2 | COC(=O)[C@@]1(C)CCC=C2[C@@H]1CC[C@@H](C)[C@]2(C)Cc1c[nH]c2ccc(OC)cc12 | 2.1 | 5.7
6.9 | 13 | 15 | 13 | COC(=O)[C@@]1(C)CCC=C2[C@@H]1CC[C@@H](C)[C@]2(C)Cc1c(/C=C/[N+](=O)[O-])[nH]c2ccccc12 | 16 | 21
3.9 | 5.9 | 6.5 | 7.7 | COC(=O)[C@@]1(C)CC[C@@H]2C3=C1CC[C@@H](C)[C@]3(C)Cc1c2[nH]c2ccc(OC)cc12 | 5 | 1.2
22 | 44 | 37 | 42 | COC(=O)[C@@]1(C)CC[C@@H]2C3=C1CC[C@@H](C)[C@]3(C)C[C@@H]1c3cccc(Br)c3N[C@H]21 | 40 | 54

GI50 (HeLa) [µM] | GI50 (SW1573) [µM] | GI50 (T47D) [µM] | GI50 (A549) [µM] | Compound | GI50 [1] [µM] | GI50 (WiDr) [µM]
12 | 16 | 23 | 16 | COC(=O)[C@@]1(C)CC[C@@H]2C3=C1CC[C@@H](C)[C@]3(C)Cc1c2[nH]c2c(C)cccc12 | 13 | 22
12 | 17 | 21 | 21 | COC(=O)[C@@]1(C)CC[C@@H]2C3=C1CC[C@@H](C)[C@]3(C)Cc1c2[nH]c2c(Cl)cccc12 | 16 | 21
18 | 26 | 31 | 35 | COC(=O)[C@@]1(C)CC[C@@H]2C3=C1CC[C@@H](C)[C@]3(C)Cc1c2[nH]c2c(Br)cccc12 | 26 | 37
22 | 25 | 31 | 27 | COC(=O)[C@@]1(C)CCC=C2[C@@H]1CC[C@@H](C)[C@]2(C)Cc1c(C)[nH]c2c(Br)cccc12 | 27 | 38
3.2 | 8.3 | 3.4 | 4.6 | COC(=O)[C@@]1(C)CC[C@@H]2C3=C1CC[C@@H](C)[C@]3(C)Cc1c2[nH]c2ccccc12 | 3.5 | 4
12 | 15 | 21 | 16 | COC(=O)[C@@]1(C)CCC=C2[C@@H]1CC[C@@H](C)[C@]2(C)Cc1c(C)[nH]c2ccc(OC)cc12 | 16 | 17
17 | 18 | 31 | 26 | COC(=O)[C@@]1(C)CCC=C2[C@@H]1CC[C@@H](C)[C@]2(C)Cc1c(C)[nH]c2ccc(C)cc12 | 25 | 28
> 100 | > 100 | > 100 | > 100 | COC(=O)[C@@]1(C)CCC=C2[C@@H]1CC[C@@H](C)[C@]2(C)Cc1c(C)n(C(c2ccccc2)c2ccccc2)c2ccc(Cl)cc12 | > 100 | > 100
22 | 31 | 29 | 30 | COC(=O)[C@@]1(C)CC[C@@H]2C3=C1CC[C@@H](C)[C@]3(C)C[C@@H]1c3cccc(C)c3N[C@H]21 | 32 | 43
11 | 12 | 15 | 15 | COC(=O)[C@@]1(C)CCC=C2[C@@H]1CC[C@@H](C)[C@]2(C)Cc1c(C)[nH]c2ccc(F)cc12 | 14 | 17
12 | 15 | 21 | 17 | COC(=O)[C@@]1(C)CCC=C2[C@@H]1CC[C@@H](C)[C@]2(C)Cc1c(C)[nH]c2ccc(C(F)(F)F)cc12 | 16 | 21
11 | 14 | 16 | 15 | COC(=O)[C@@]1(C)CCC=C2[C@@H]1CC[C@@H](C)[C@]2(C)Cc1c(C)[nH]c2ccc(Br)cc12 | 15 | 15
5.5 | 13 | 13 | 9.1 | Cc1c(C[C@]2(C)C3=CCC[C@](C)(C(=O)O)[C@H]3CC[C@H]2C)c2cc(Cl)ccc2n1C(c1ccccc1)c1ccccc1 | 13 | 16
18 | 23 | 23 | 27 | COC(=O)[C@@]1(C)CC[C@@H]2C3=C1CC[C@@H](C)[C@]3(C)C[C@@H]1c3cc(C)ccc3N[C@H]21 | 15 | 32
31 | 49 | 50 | 54 | COC(=O)[C@@]1(C)CC[C@@H]2C3=C1CC[C@@H](C)[C@]3(C)C[C@@H]1c3cccc(Cl)c3N[C@H]21 | 52 | 67
3.7 | 7.3 | 3.9 | 6.2 | COC(=O)[C@@]1(C)CCC=C2[C@@H]1CC[C@@H](C)[C@]2(C)Cc1c[nH]c2ccc(F)cc12 | 4.8 | 8
